Calls of active or inactive are those of the source. The rule behind the calls is not given here.
Experiments:
Leishmania infantum [1] = assay: Antileishmanial activity against Leishmania infantum MCAN/ES/89/IPZ229/1/89 promastigotes assessed as growth inhibition at 25 uM after 24 hrs; type: functional
Summary of the method: (§1)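 Log-phase L. infantum promastigotes (RPMI-1640, 10% FCS, 25 mM HEPES, pH 7.2, 26 °C) treated at 2×10^6 parasites/mL for 24 h. Screening used 25, 12.5 and 6.25 μM to give percent growth inhibition. Living cells measured by flow cytometry with propidium iodide exclusion. At least three independent experiments.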

Leishmania infantum [2] = assay: Antileishmanial activity against Leishmania infantum MCAN/ES/89/IPZ229/1/89 promastigotes assessed as growth inhibition at 12.5 uM after 24 hrs; type: functional; summary of the method: as §1
Leishmania infantum [3] = assay: Antileishmanial activity against Leishmania infantum MCAN/ES/89/IPZ229/1/89 promastigotes assessed as growth inhibition at 6.25 uM after 24 hrs; type: functional; summary of the method: as §1
Jurkat = assay: Cytotoxicity against human Jurkat cells assessed as live cells in neubauer chamber after 24 hrs by trypan blue assay; type: cell-based
[4] = Selectivity ratio, ratio of IC50 for human THP1 cells to IC50 for Leishmania infantum MCAN/ES/89/IPZ229/1/89 amastigotes; type: ADME, cell-based; conditions: THP-1 cells, read-out: Ratio IC50
Summary of the method: (§2)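 Selectivity index is IC50 against Jurkat or THP-1 cells divided by IC50 against L. infantum amastigotes. Host cells were treated in log phase at 4×10^5 cells/mL for 24 h at 37 °C, 5% CO2, at 0.08, 0.4, 2.0, 10.0 and 50.0 μM. Viability was measured by flow cytometry with propidium iodide exclusion.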

[5] = Selectivity ratio, ratio of IC50 for human Jurkat cells to IC50 for Leishmania infantum MCAN/ES/89/IPZ229/1/89 amastigotes; type: ADME, cell-based; conditions: read-out: Ratio IC50; summary of the method: as §2
Leishmania infantum [6] = assay: Antileishmanial activity against Leishmania infantum MCAN/ES/89/IPZ229/1/89 amastigotes after 24 hrs by microscopy; type: functional, organism-based; conditions: MCAN/ES/89/IPZ229/1/89, 24 h
Summary of the method: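 Axenic L. infantum amastigotes (M199, 10% FCS, pH 5.4, 37 °C) treated in log phase at 1×10^6 parasites/mL for 24 h. Living cells counted by flow cytometry with propidium iodide exclusion, with microscopic observation by phase contrast or fluorescence. At least three independent experiments.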

Leishmania infantum [7] = assay: Antileishmanial activity against Leishmania infantum MCAN/ES/89/IPZ229/1/89 promastigotes after 24 hrs […]; type: functional, organism-based; conditions: MCAN/ES/89/IPZ229/1/89, 24 h; summary of the method: as §1
THP-1 = assay: Cytotoxicity against human THP1 cells assessed as live cells in neubauer chamber after 24 hrs by trypan blue assay; type: cell-based; conditions: THP-1, 24 h
[8] = Permeability across human Caco2 cells; type: ADME, cell-based; conditions: Caco-2, read-out: permeability
[9] = Human intestinal absorption in human; type: ADME, organism-based; conditions: read-out: HIA
Summary of the method: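 Values are computed, not measured. Human intestinal absorption (%) and Caco-2 permeability (nm/s) were predicted in silico with the PreADMET program.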

SMILES	growth inhibition (GI) (Leishmania infantum [1])	GI (Leishmania infantum [1]) [%]	GI (Leishmania infantum [2]) [%]	GI (Leishmania infantum [3]) [%]	IC50 (Jurkat) [µM]	selectivity ratio [4]	selectivity ratio [5]	IC50 (Leishmania infantum [6]) [nM]	IC50 (Leishmania infantum [7]) [µM]	IC50 (THP-1) [µM]	Papp [8] [×10⁻⁶ cm/s]	Fa [9] [%]	growth inhibition (GI) (Leishmania infantum [2])	growth inhibition (GI) (Leishmania infantum [3])
Nc1ccc([Se][Se]c2ccc(N)c(C(=O)O)c2)cc1C(=O)O	inactive	–	–	–	–	–	–	–	–	–	–	–	–	–
N#C[Se]c1ccc(N)c(C(=O)O)c1	inactive	–	–	–	–	–	–	–	–	–	–	–	–	–
COc1ccc(C[Se][Se]Cc2ccc(OC)cc2)cc1	–	31.7	9.9	0.5	–	–	–	–	–	–	–	–	–	–
N#C[Se]Cc1ccc2ccccc2c1	–	91.5	81.1	37.1	14	5	4	3720	11.2	16.8	–	–	–	–
CCCCCCCCCCCCCCCCOP(=O)([O-])OCC[N+](C)(C)C [MILTEFOSINE]	–	–	–	–	33.4	7	17	2840	15	18.5	2.17	99	–	–
N#C[Se]Cc1ccc(Br)cc1	–	97.1	80.8	49.2	12.7	4	2	7950	11.6	28.9	–	–	–	–
CSc1ccc(C[Se]C#N)cc1	–	97.2	92.9	77.3	5.07	6	2	3020	11.6	17	–	–	–	–
N#C[Se]Cc1ccc(C(F)(F)F)cc1	–	98.8	97.2	79.4	7.31	9	3	2140	11.3	19.8	–	–	–	–
O=[N+]([O-])c1ccc(CC[Se][Se]CCc2ccc([N+](=O)[O-])cc2)cc1	–	28.4	3.2	1.2	–	–	–	–	–	–	–	–	–	–
N#C[Se]c1ccc(N)cc1	–	76.3	38.2	14.4	43.8	> 5	5	9290	11.2	> 50	–	–	–	–
FC(F)(F)c1ccc(C[Se][Se]Cc2ccc(C(F)(F)F)cc2)cc1	–	12.2	6	11	–	–	–	–	–	–	–	–	–	–
N#C[Se]CCc1ccc([N+](=O)[O-])cc1	–	88.9	81.8	46.6	2.4	5	1	3800	11.9	17.2	–	–	–	–
CN(C)c1ccc([Se]C#N)cc1	–	97.3	86.7	54.4	29.3	16	10	2790	9.24	44.7	–	–	–	–
N#Cc1cccc(C[Se][Se]Cc2cccc(C#N)c2)c1	–	44.3	35.4	22.6	–	–	–	–	–	–	–	–	–	–
N#C[Se]Cc1ccc([N+](=O)[O-])cc1	–	98	95	82.3	6.86	25	10	680	4.3	16.8	–	–	–	–
CC(=O)Nc1ccc([Se]C#N)cc1C(=O)O	inactive	–	–	–	–	–	–	–	–	–	–	–	–	–
Cc1ccc(C[Se]C#N)cc1	–	98.6	82.8	52.8	14.4	7	4	3330	11.8	24	–	–	–	–
N#C[Se]Cc1ccccc1 [BENZYLSELENOCYANATE]	–	99.4	64.1	46.5	10.7	10	4	2580	7.95	25	–	–	–	–
N#C[Se]Cc1cccc(C#N)c1	–	93	71.2	42.2	8.71	14	16	530	6.06	7.6	–	–	–	–
N#C[Se]Cc1cccc([N+](=O)[O-])c1	–	97	80.5	47.2	12.2	16	21	570	4.18	9.32	–	–	–	–
N#C[Se]Cc1ccc(C#N)cc1	–	97	80.4	51.5	13.4	15	24	550	4.14	7.97	–	–	–	–
c1ccc2cc(C[Se][Se]Cc3ccc4ccccc4c3)ccc2c1	inactive	–	–	–	–	–	–	–	–	–	–	–	–	–
N#Cc1ccc(C[Se][Se]Cc2ccc(C#N)cc2)cc1	–	32.8	21.9	10.9	–	–	–	–	–	–	–	–	–	–
N#C[Se]Cc1ccccc1C#N	–	90.2	62.4	31.4	17.1	5	5	3160	7.75	17.1	–	–	–	–
CSc1ccc(C[Se][Se]Cc2ccc(SC)cc2)cc1	–	17.5	–	–	–	–	–	–	–	–	–	–	inactive	inactive
Brc1ccc(C[Se][Se]Cc2ccc(Br)cc2)cc1	–	12.2	1.9	–	–	–	–	–	–	–	–	–	–	inactive
N#Cc1ccccc1C[Se][Se]Cc1ccccc1C#N	–	31.5	16.5	7.3	–	–	–	–	–	–	–	–	–	–
CC(=O)Nc1ccc([Se][Se]c2ccc(NC(C)=O)c(C(=O)O)c2)cc1C(=O)O	inactive	–	–	–	–	–	–	–	–	–	–	–	–	–
Cc1ccc(C[Se][Se]Cc2ccc(C)cc2)cc1	–	2.5	–	–	–	–	–	–	–	–	–	–	inactive	inactive
O=[N+]([O-])c1cccc(C[Se][Se]Cc2cccc([N+](=O)[O-])c2)c1	–	41.2	29.4	18.1	–	–	–	–	–	–	–	–	–	–

— ChEMBL document CHEMBL1806371, “Selenocyanates and diselenides: a new class of potent antileishmanial agents” (Eur J Med Chem, 2011)
